According to ChEMBL document CHEMBL1799961, “N-Acylhydrazones as inhibitors of PDE10A” (Bioorg Med Chem Lett, 2011):
Values belong to the compound of their own block, whether it stands above or below them. Calls of active or inactive are those of the source. The rule behind the calls is not given here.

Key:
[1] = target: T1, cAMP and cAMP-inhibited cGMP 3',5'-cyclic phosphodiesterase 10A (Mus musculus, UniProt Q8CA95); assay: Inhibition of mouse PDE10A assessed as inhibition of hydrolysis of [3H]cGMP to [3H]GMP after 20 mins by scintillation counting
T1 sequence (Q8CA95 whole entry): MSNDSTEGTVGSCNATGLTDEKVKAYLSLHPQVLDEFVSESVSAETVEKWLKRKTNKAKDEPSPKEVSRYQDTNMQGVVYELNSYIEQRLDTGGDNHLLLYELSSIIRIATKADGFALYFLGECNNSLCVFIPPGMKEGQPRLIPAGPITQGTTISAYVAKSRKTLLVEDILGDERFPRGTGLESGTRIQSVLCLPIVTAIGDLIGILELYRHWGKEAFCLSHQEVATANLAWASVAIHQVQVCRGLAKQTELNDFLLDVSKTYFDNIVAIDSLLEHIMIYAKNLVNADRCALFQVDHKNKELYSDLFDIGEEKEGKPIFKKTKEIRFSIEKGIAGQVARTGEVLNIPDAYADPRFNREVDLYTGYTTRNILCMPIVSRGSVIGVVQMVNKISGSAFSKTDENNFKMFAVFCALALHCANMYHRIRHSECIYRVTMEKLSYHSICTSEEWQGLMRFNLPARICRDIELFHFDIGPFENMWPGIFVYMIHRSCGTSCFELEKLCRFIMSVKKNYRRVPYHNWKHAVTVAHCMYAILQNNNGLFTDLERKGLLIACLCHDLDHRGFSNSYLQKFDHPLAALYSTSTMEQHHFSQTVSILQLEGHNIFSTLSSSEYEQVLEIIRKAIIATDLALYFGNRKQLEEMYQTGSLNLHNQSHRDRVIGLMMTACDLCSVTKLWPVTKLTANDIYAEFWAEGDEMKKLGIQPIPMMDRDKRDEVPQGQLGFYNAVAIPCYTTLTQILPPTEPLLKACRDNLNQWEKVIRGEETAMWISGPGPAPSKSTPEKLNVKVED
Procedure, shortened: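 Reaction was started with mouse PDE10 (25 ng/ml final) and run 20 min at 30 °C. Stopped with yttrium silicate SPA beads, scintillation counted 1–2 h later. IC50 from curve fitting.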

[2] = Tmax in rat at 9 mg/kg, po; format: ADME, organism-based; set-up: dose 9 mg/kg, route oral; details: in vivo
Procedure, shortened: (§1)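 Rat pharmacokinetics, dosed iv at 4 mg/kg and po at 9 mg/kg.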

Mus musculus [3] = species on record: Mus musculus; assay: Selectivity ratio of IC50 for mouse PDE7A to IC50 for mouse PDE10A
Procedure, shortened: (§2)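 Reaction started by adding enzyme (mouse PDE10 at 25 ng/ml final); 20 min at 30 °C. Stopped with yttrium silicate SPA beads, scintillation read 1–2 h later. IC50s from curve fits; ratio of other-PDE IC50 to PDE10A IC50.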

Mus musculus [4] = species on record: Mus musculus; assay: Selectivity ratio of IC50 for mouse PDE2A to IC50 for mouse PDE10A; procedure, shortened: as §2
[5] = Volume of distribution at steady state in rat at 4 mg/kg, iv; format: ADME, organism-based; set-up: dose 4 mg/kg, route intravenous; details: in vivo, read-out: Vdss; procedure, shortened: as §1
Mus musculus [6] = assay: Behavioral effect in mouse assessed as reduction in conditioned avoidance response at 10 to 30 mg/kg, ip administered 20 mins prior testing; format: functional, organism-based
Procedure, shortened: (§3)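 Mice trained in a shuttle-box to avoid foot-shock after a conditional stimulus, until at least 25 avoidances in 30 trials. Dosing was ip in 30 mM H3PO4, 0.2% tween 80, 5% DMSO, 20 min before testing; controls got vehicle. Eight mice per group. Paired-sample t-test compared each animal with its vehicle-injected performance on the previous day.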

[7] = Half life in rat at 4 mg/kg, iv; format: ADME, organism-based; set-up: dose 4 mg/kg, route intravenous; details: in vivo; procedure, shortened: as §1
Mus musculus [8] = species on record: Mus musculus; assay: Selectivity ratio of IC50 for mouse PDE3A to IC50 for mouse PDE10A; procedure, shortened: as §2
[9] = Cmax in rat at 9 mg/kg, po; format: ADME, organism-based; set-up: dose 9 mg/kg, route oral; details: in vivo; procedure, shortened: as §1
[10] = Oral bioavailability in rat at 9 mg/kg; format: ADME, organism-based; details: in vivo; procedure, shortened: as §1
Mus musculus [11] = species on record: Mus musculus; assay: Selectivity ratio of IC50 for mouse PDE9A to IC50 for mouse PDE10A; procedure, shortened: as §2
Mus musculus [12] = species on record: Mus musculus; assay: Selectivity ratio of IC50 for mouse PDE8A to IC50 for mouse PDE10A; procedure, shortened: as §2
Mus musculus [13] = species on record: Mus musculus; assay: Selectivity ratio of IC50 for mouse PDE5A to IC50 for mouse PDE10A; procedure, shortened: as §2
[14] = Clearance in rat at 4 mg/kg, iv; format: ADME, organism-based; set-up: dose 4 mg/kg, route intravenous; details: in vivo; procedure, shortened: as §1
Mus musculus [15] = assay: Antipsychotic activity in mouse assessed as inhibition of PCP-induced hyperlocomotion at 20 mg/kg, ip administered 20 mins prior testing; format: functional, organism-based; set-up: dose 20 mg/kg
Procedure, shortened: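 PCP-induced hyperlocomotion in mice: 20 mg/kg ip in 30 mM H3PO4, 0.2% tween 80, 5% DMSO, dosed 20 min before testing; PCP given ip 10 min before testing. Controls got vehicle. Normal activity range 500–1000. Eight mice per group; t-test for each interval.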

Mus musculus [16] = species on record: Mus musculus; assay: Selectivity ratio of IC50 for mouse PDE1A to IC50 for mouse PDE10A; procedure, shortened: as §2
Mus musculus [17] = species on record: Mus musculus; assay: Selectivity ratio of IC50 for mouse PDE4A to IC50 for mouse PDE10A; procedure, shortened: as §2
Mus musculus [18] = assay: Behavioral effect in ip dosed mouse assessed as reduction in conditioned avoidance response compound administered 20 mins prior testing; format: functional, organism-based; procedure, shortened: as §3
Mus musculus [19] = species on record: Mus musculus; assay: Selectivity ratio of IC50 for mouse PDE11A to IC50 for mouse PDE10A; procedure, shortened: as §2

- IC50 [1]: 11 nM
SMILES: COc1cc(/C=N/NC(=O)CSc2cc(C)nc3ccccc23)cc(C#N)c1OC

- IC50 [1]: 93 nM
SMILES: COc1cc(/C=N/NC(=O)CSc2cc(C)nc3ccccc23)ccc1Br

- IC50 [1]: 200 nM
SMILES: COc1cc(Cl)c(/C=N/NC(=O)CSc2cc(C)nc3ccccc23)cc1OC

- IC50 [1]: 49 nM
SMILES: COc1ccc(/C=N/NC(=O)CSc2cc(C)nc3ccccc23)cc1OC

- IC50 [1]: 30 nM
SMILES: COc1cc(/C=N/NC(=O)CSc2cc(C)nc3ccccc23)cc(Br)c1OC

- IC50 [1]: 4600 nM
SMILES: COc1ccc(/C=N/NC(=O)CSc2cc(C)nc3ccccc23)c(Cl)c1OC

- IC50 [1]: 160 nM
SMILES: COc1cc(/C=N/NC(=O)CSc2cc(C)nc3ccccc23)ccc1C#N

- IC50 [1]: 45 nM
SMILES: COc1cc(/C=N/NC(=O)CSc2cc(C)nc3ccccc23)cc(Cl)c1OC

- IC50 [1]: 87 nM
SMILES: COc1cc(/C=N/NC(=O)CSc2cc(C)nc3ccccc23)ccc1Cl

- IC50 [1]: 190 nM
SMILES: COc1cc(/C=N/NC(=O)CSc2cc(C)nc3ccccc23)ccc1F

- IC50 [1]: 150 nM
SMILES: COc1cc(/C=N/NC(=O)CSc2cc(C)nc3ccccc23)cc(OC)c1

- IC50 [1]: 4800 nM
SMILES: COc1ccc(/C=N/NC(=O)CSc2cc(C)nc3ccccc23)c(Br)c1OC

- IC50 [1]: 100 nM
SMILES: COc1cc(/C=N/NC(=O)CSc2cc(C)nc3ccccc23)ccc1C

- IC50 [1]: 14 nM
SMILES: COc1cc(/C=N/NC(=O)CSc2cc(C)nc3ccccc23)cc(OC)c1C#N

- IC50 [1]: 4.8 nM
SMILES: COc1cc(/C=N/NC(=O)CSc2cc(C)nc3ccccc23)cc(OC)c1Br

- IC50 [1]: 51 nM
SMILES: COc1cc(/C=N/NC(=O)CSc2cc(C)nc3ccccc23)cc(F)c1OC

- IC50 [1]: 10 nM
SMILES: COc1cc(/C=N/NC(=O)CSc2cc(C)nc3ccccc23)cc(OC)c1OC

- IC50 [1]: 77 nM
SMILES: COc1cc(Br)c(/C=N/NC(=O)CSc2cc(C)nc3ccccc23)cc1OC

- IC50 [1]: 190 nM
SMILES: COc1cc(F)c(/C=N/NC(=O)CSc2cc(C)nc3ccccc23)cc1OC

More lines, now with the values behind:

SMILES: COc1cc(/C=N/NC(=O)CSc2ccncc2)cc(OC)c1OC
- IC50 [1]: 550 nM

SMILES: COc1ccc(/C=N/NC(=O)CSc2cc(C)nc3ccccc23)cc1C(F)(F)F
- IC50 [1]: 420 nM

SMILES: COc1ccc(/C=N/NC(=O)COc2cc(C)nc3ccccc23)cc1OC
- IC50 [1]: 1600 nM

SMILES: COc1ccc(/C=N/NC(=O)CSc2cc(C)nc3ccccc23)cc1OC(F)(F)F
- IC50 [1]: 1700 nM

SMILES: COc1ccc(/C=N/NC(=O)CSc2cc(C)nc3ccccc23)cc1Cl
- IC50 [1]: 220 nM

SMILES: COc1cc(/C=N/NC(=O)CSc2cc(C)nc3ccccc23)ccc1C(F)(F)F
- IC50 [1]: 250 nM

SMILES: COc1cc(/C=N/NC(=O)CSc2ccc([N+](=O)[O-])c3ccccc23)cc(OC)c1OC
- IC50 [1]: 100 nM

SMILES: COc1cc(/C=N/NC(=O)CSc2cccc3cccnc23)cc(OC)c1OC
- IC50 [1]: 190 nM

SMILES: COc1cc(/C=N/NC(=O)CSc2ccc3ccccc3n2)cc(OC)c1OC
- IC50 [1]: 140 nM

SMILES: Cc1cc(SCC(=O)N/N=C/c2ccc(OC(F)F)c(OC(F)F)c2)c2ccccc2n1
- IC50 [1]: 310 nM

SMILES: COc1cc(/C=N/NC(=O)CSc2ccc(-c3ccccc3)cc2)cc(OC)c1OC
- IC50 [1]: 260 nM

SMILES: COc1cc(/C=N/NC(=O)CSc2ccncn2)cc(OC)c1OC
- IC50 [1]: 1070 nM

SMILES: COc1ccc2nc(C)cc(SCC(=O)N/N=C/c3cc(OC)c(OC)c(OC)c3)c2c1
- Tmax [2]: 0.25 h
- IC50 [1]: 8 nM
- Ratio IC50 (Mus musculus [3]): > 110
- Ratio IC50 (Mus musculus [4]): > 110
- Vd [5]: 17.4 L/kg
- Activity (Mus musculus [6]): Active
- half-life [7]: 11.3 h
- Ratio IC50 (Mus musculus [8]): > 110
- Cmax [9]: 539 ng/mL
- bioavailability [10]: 21%
- Ratio IC50 (Mus musculus [11]): > 110
- Ratio IC50 (Mus musculus [12]): > 110
- Ratio IC50 (Mus musculus [13]): > 110
- clearance [14]: 55 mL/min/kg
- inhibition (Mus musculus [15]): Active
- Ratio IC50 (Mus musculus [16]): > 110
- Ratio IC50 (Mus musculus [17]): > 110
- Activity (Mus musculus [18]): Dose-dependent effect
- Ratio IC50 (Mus musculus [19]): > 110

SMILES: COc1ccc(/C=N/NC(=O)CSc2cc(C)nc3ccccc23)cc1F
- IC50 [1]: 620 nM

SMILES: COc1cccc(/C=N/NC(=O)CSc2cc(C)nc3ccccc23)c1
- IC50 [1]: 1200 nM

SMILES: COc1ccc(/C=N/NC(=O)CSc2cc(C)nc3ccccc23)cc1OC(C)C
- IC50 [1]: 660 nM

SMILES: COc1cc(/C=N/NC(=O)CSc2ccc(OC(F)(F)F)cc2)cc(OC)c1OC
- IC50 [1]: 860 nM

SMILES: CCOc1cc(/C=N/NC(=O)CSc2cc(C)nc3ccccc23)ccc1OC
- IC50 [1]: 260 nM

SMILES: COc1ccc(/C=N/NC(=O)CSc2cc(C)nc3ccccc23)cc1
- IC50 [1]: 1400 nM

SMILES: COc1cc(/C=N/NC(=O)CSc2ccnc3ccccc23)cc(OC)c1OC
- IC50 [1]: 24 nM

SMILES: COc1cc(/C=N/N(C)C(=O)CSc2cc(C)nc3ccccc23)cc(OC)c1OC
- IC50 [1]: 26 nM

SMILES: COc1ccccc1SCC(=O)N/N=C/c1cc(OC)c(OC)c(OC)c1
- IC50 [1]: 660 nM

SMILES: COc1ccc(/C=N/NC(=O)CNc2cc(C)nc3ccccc23)cc1OC
- IC50 [1]: 8000 nM

SMILES: COc1cc(/C=N/NC(=O)CSc2ccnc3cc(Cl)ccc23)cc(OC)c1OC
- IC50 [1]: 28 nM

SMILES: COc1ccc(/C(C)=N/NC(=O)CSc2cc(C)nc3ccccc23)cc1OC
- IC50 [1]: 180 nM

SMILES: COc1cc(/C=N/NC(=O)CN(C)c2cc(C)nc3ccccc23)cc(OC)c1OC
- IC50 [1]: 360 nM
